The source of these data is ChEMBL document CHEMBL4138161, “Discovery of simplified sampangine derivatives as novel fungal biofilm inhibitors” (Eur J Med Chem, 2018).

One assay concerns Nannizzia gypsea. Put plainly: Antifungal activity against Microsporum gypseum Cmccfmza after 24 hrs by spectrophotometric analysis. The assay is classed as functional. The gist of the method:
(§1)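 Broth microdilution in RPMI 1640, inoculum 5×10^3 CFU/mL, compounds from 6.4 mg/mL DMSO stocks, 35 ℃ for 24 h. Growth read as OD600; MIC80 taken as lowest concentration giving 80% growth inhibition. Triplicate.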

The subject of assay [1] is Candida albicans. Nature of the assay: Antibiofilm activity against Candida albicans SC5314 assessed inhibition of yeast-to-hypha morphological transition at 0.5 ug/ml after 3 hrs. It is filed as functional, organism-based. An outline of the steps: (§2)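 Yeast-to-hypha transition in YPD with 10% (v/v) FBS across compound concentrations; cell morphology photographed after 3 h at 37°C.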

Another assay concerns Nakaseomyces glabratus. Nature of the assay: Antifungal activity against Candida glabrata 537 after 24 hrs by spectrophotometric analysis. It is filed as functional. Particulars: Nakaseomyces glabratus, 537, 24 h. The gist of the method: as §1
The test system of a further assay is Aspergillus fumigatus. Put plainly: Antifungal activity against Aspergillus fumigatus 07544 after 24 hrs by spectrophotometric analysis. It is filed as functional. The conditions noted are these: Aspergillus fumigatus, 07544, 24 h. An outline of the steps:
as §1

For the next assay, the system named is Cryptococcus neoformans. Nature of the assay: Antifungal activity against Cryptococcus neoformans 32609 after 24 hrs by spectrophotometric analysis. The assay is classed as functional. Particulars: Cryptococcus neoformans, 32609, 24 h. An outline of the steps: as §1
Assay [2] relates to Candida albicans. Put plainly: Antifungal activity against Candida albicans SC5314 after 48 hrs by spectrophotometric analysis. Particulars: SC5314, 48 h. The assay is classed as functional.
The test system of a further assay is Trichophyton rubrum. Put plainly: Antifungal activity against Trichophyton rubrum Cmccftla after 24 hrs by spectrophotometric analysis. The assay is classed as functional. The gist of the method:
as §1

A further assay concerns Candida parapsilosis. Put plainly: Antifungal activity against Candida parapsilosis 22019 after 24 hrs by spectrophotometric analysis. It is filed as functional. Particulars: Lodderomyces parapsilosis, 22019, 24 h. The gist of the method: as §1
Assay [3] has as its system Candida albicans. Nature of the assay: Antibiofilm activity against Candida albicans SC5314 assessed inhibition of yeast-to-hypha morphological transition at 0.2 to 2 ug/ml after 3 hrs. The assay is classed as functional, organism-based. The gist of the method:
as §2

Assay [4] concerns Candida albicans. Put plainly: Antifungal activity against Candida albicans SC5314 after 24 hrs by spectrophotometric analysis. Particulars: SC5314, 24 h. It is filed as functional. The gist of the method: as §1
In assay [5] the test system is Candida albicans. Put plainly: Antifungal activity against fluconazole-resistant Candida albicans isolate Chang7 clinical isolate after 24 hrs by spectrophotometric analysis. The assay is classed as functional. The conditions noted are these: isolate Chang7, 24 h. An outline of the steps: (§3)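 Broth microdilution (MIC80) against fluconazole-resistant clinical C. albicans isolates from a Shanghai hospital. Strains were grown in YPD at 30 ℃. Compounds came from 6.4 mg/mL DMSO stocks and were tested over a concentration series on 5×10^3 CFU/mL inoculum in RPMI 1640 at 35 ℃ for 24 h. OD600 was read; MIC80 is the lowest concentration giving 80% growth inhibition. Done in triplicate.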

For assay [6], the system named is Candida albicans. Put plainly: Antifungal activity against fluconazole-resistant Candida albicans clinical isolate 103 after 24 hrs by spectrophotometric analysis. It is filed as functional. The conditions noted are these: isolate 103, 24 h. An outline of the steps: as §3
In assay [7] the test system is Candida albicans. Put plainly: Antifungal activity against fluconazole-resistant Candida albicans isolate J38 clinical isolate after 24 hrs by spectrophotometric analysis. The assay is classed as functional. Particulars: isolate J38, 24 h. An outline of the steps:
as §3

The test system of assay [8] is Candida albicans. Put plainly: Antibiofilm activity against Candida albicans assessed inhibition of biofilm formation at 1024 ug/ml. The assay is classed as functional.
For assay [9], the system named is Candida albicans. Put plainly: Antifungal activity against fluconazole-resistant Candida albicans clinical isolate 032 after 24 hrs by spectrophotometric analysis. It is filed as functional. The conditions noted are these: isolate 032, 24 h. The gist of the method: as §3
Assay [10] has as its system Candida albicans. Put plainly: Antifungal activity against Candida albicans infected in Sprague-Dawley rat vaginal infection model assessed as reduction in vaginal fungal burden at 1 mg/kg, administered intravaginally on day 1 to day 3 post fungal inoculation measured on day 4. It is filed as functional, organism-based. An outline of the steps: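 Ovariectomized rats inoculated intravaginally with 0.1 mL of 1×10^7 CFU/mL C. albicans on days 10, 11 and 12 after surgery. Compound in saline with 1% DMSO (2, 4, 8 mg/mL) given intravaginally on days 1–3 post-inoculation. On day 4, 100 µL vaginal fluid plated on chloramphenicol SDA agar for CFU counts.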

Assay [11] has as its system Candida albicans. Put plainly: Antifungal activity against fluconazole-resistant Candida albicans clinical isolate 1010 after 24 hrs by spectrophotometric analysis. The assay is classed as functional. The conditions noted are these: isolate 1010, 24 h. The gist of the method:
as §3

Converted amounts (≈) assume the structure as drawn. The source made the active and inactive calls. The rule behind the calls is not given here.

The term MIC80 denotes the lowest concentration that inhibits either 80% of growth or 80% of the strains tested, depending on the study. Low values mean higher susceptibility, high ones lower susceptibility. The inhibition is the relative decrease from the control value, in per cent. With `Cc1cnc2c(c1)C(=O)c1sc([N+](=O)[O-])cc1C2=O`, the MIC80 with Nannizzia gypsea amounted to 0.5 µg/mL (≈ 1.82 µM); with Nakaseomyces glabratus it was 1 µg/mL (≈ 3.65 µM); against Aspergillus fumigatus, 2 µg/mL (≈ 7.29 µM); against Cryptococcus neoformans, 0.5 µg/mL (≈ 1.82 µM); against Candida albicans [2], 0.5 µg/mL (≈ 1.82 µM); in the assay with Trichophyton rubrum it was 1 µg/mL (≈ 3.65 µM). The MIC80 against Candida parapsilosis was 1 µg/mL (≈ 3.65 µM); against Candida albicans [4], 0.5 µg/mL (≈ 1.82 µM). Also, the outcome in the assay with Candida albicans [1] was Active. Moreover, the inhibition result in the assay with Candida albicans [3] was “inactive”.
With `OC(Cn1cncn1)(Cn1cncn1)c1ccc(F)cc1F` [FLUCONAZOLE], the MIC80 is 32 µg/mL (≈ 104 µM) against Nannizzia gypsea; 2 µg/mL (≈ 6.53 µM) in the assay on Nakaseomyces glabratus; 2 µg/mL (≈ 6.53 µM) with Candida albicans [5]; above 64 µg/mL in the assay with Aspergillus fumigatus; above 64 µg/mL in the assay on Candida albicans [6]; 1 µg/mL (≈ 3.27 µM) in the assay on Cryptococcus neoformans. Also, the MIC80 with Candida albicans [7] was above 64 µg/mL; with Trichophyton rubrum it was 4 µg/mL (≈ 13.1 µM); against Candida albicans [9], above 64 µg/mL; in the assay with Candida parapsilosis, 2 µg/mL (≈ 6.53 µM); in the assay with Candida albicans [11] it was above 64 µg/mL; against Candida albicans [4], 0.25 µg/mL (≈ 0.816 µM). This molecule gave an inhibition at 1024 µg/mL with Candida albicans [8] of 60%. Further, the result in the assay with Candida albicans [10] was Active.
On to `Cc1cnc2c(c1C)C(=O)c1sc([N+](=O)[O-])cc1C2=O`, for which the MIC80 was 1 µg/mL (≈ 3.47 µM) in the assay with Nannizzia gypsea; 1 µg/mL (≈ 3.47 µM) against Nakaseomyces glabratus; 1 µg/mL (≈ 3.47 µM) against Aspergillus fumigatus; 0.5 µg/mL (≈ 1.73 µM) against Cryptococcus neoformans; 4 µg/mL (≈ 13.9 µM) with Candida albicans [2]; 0.5 µg/mL (≈ 1.73 µM) in the assay with Trichophyton rubrum. The MIC80 against Candida parapsilosis is 0.5 µg/mL (≈ 1.73 µM); in the assay with Candida albicans [4] it was 0.25 µg/mL (≈ 0.867 µM). Moreover, the outcome in the assay with Candida albicans [1] was Active. In addition, the inhibition result with Candida albicans [3] was “inactive”.
Take `O=C1c2cc([N+](=O)[O-])sc2C(=O)c2cccnc21`: the MIC80 with Nannizzia gypsea came to 0.5 µg/mL (≈ 1.92 µM); with Nakaseomyces glabratus it was 1 µg/mL (≈ 3.84 µM); against Aspergillus fumigatus, 1 µg/mL (≈ 3.84 µM); with Cryptococcus neoformans it was 0.5 µg/mL (≈ 1.92 µM); against Trichophyton rubrum it was 0.5 µg/mL (≈ 1.92 µM); in the assay on Candida parapsilosis it was 2 µg/mL (≈ 7.69 µM). This molecule registered an MIC80 against Candida albicans [4] of 0.5 µg/mL (≈ 1.92 µM).
Turning to `Cc1ccnc2c1[C@H](O)c1sc([N+](=O)[O-])cc1[C@@H]2O` (relative stereo), the MIC80 in the assay on Nannizzia gypsea worked out at 8 µg/mL (≈ 28.7 µM); against Nakaseomyces glabratus, 2 µg/mL (≈ 7.19 µM); with Aspergillus fumigatus it was 16 µg/mL (≈ 57.5 µM); with Cryptococcus neoformans it was 4 µg/mL (≈ 14.4 µM); with Trichophyton rubrum, 2 µg/mL (≈ 7.19 µM); with Candida parapsilosis, 8 µg/mL (≈ 28.7 µM). The molecule further returned an MIC80 against Candida albicans [4] of 2 µg/mL (≈ 7.19 µM).
For the molecule `CCC(C)n1ncn(-c2ccc(N3CCN(c4ccc(OCC5COC(Cn6cncn6)(c6ccc(Cl)cc6Cl)O5)cc4)CC3)cc2)c1=O` (stereo not given) [ITRACONAZOLE], the MIC80 against Nannizzia gypsea worked out at 4 µg/mL (≈ 5.67 µM); in the assay on Nakaseomyces glabratus it was 1 µg/mL (≈ 1.42 µM); in the assay on Aspergillus fumigatus it was 8 µg/mL (≈ 11.3 µM); in the assay on Cryptococcus neoformans it was 4 µg/mL (≈ 5.67 µM); against Trichophyton rubrum it was 4 µg/mL (≈ 5.67 µM); against Candida parapsilosis, 8 µg/mL (≈ 11.3 µM). In addition, in the assay on Candida albicans [4], the MIC80 was 8 µg/mL (≈ 11.3 µM).
Regarding `Cc1ccnc2cc3cc([N+](=O)[O-])sc3cc12`, the MIC80 in the assay on Nannizzia gypsea was above 64 µg/mL; in the assay on Nakaseomyces glabratus, 16 µg/mL (≈ 65.5 µM); against Aspergillus fumigatus, above 64 µg/mL; against Cryptococcus neoformans, above 64 µg/mL; in the assay on Trichophyton rubrum, 4 µg/mL (≈ 16.4 µM); in the assay with Candida parapsilosis it was above 64 µg/mL. Besides, in the assay on Candida albicans [4], the MIC80 is above 64 µg/mL.
`O=C1c2cc([N+](=O)[O-])sc2C(=O)c2c(-c3ccco3)ccnc21`: the MIC80 in the assay with Nannizzia gypsea stood at 8 µg/mL (≈ 24.5 µM); in the assay with Nakaseomyces glabratus, 4 µg/mL (≈ 12.3 µM); against Aspergillus fumigatus, 16 µg/mL (≈ 49 µM); against Cryptococcus neoformans, 2 µg/mL (≈ 6.13 µM); in the assay on Trichophyton rubrum it was 16 µg/mL (≈ 49 µM); in the assay with Candida parapsilosis, 4 µg/mL (≈ 12.3 µM). In addition, in the assay on Candida albicans [4], the MIC80 amounted to 4 µg/mL (≈ 12.3 µM).
As for `Cc1ccnc2c1C(=O)c1scc([N+](=O)[O-])c1C2=O`, the MIC80 in the assay on Nannizzia gypsea was 8 µg/mL (≈ 29.2 µM); with Nakaseomyces glabratus it was 4 µg/mL (≈ 14.6 µM); in the assay on Aspergillus fumigatus, above 64 µg/mL; in the assay with Cryptococcus neoformans it was 4 µg/mL (≈ 14.6 µM); in the assay with Trichophyton rubrum, 4 µg/mL (≈ 14.6 µM); in the assay on Candida parapsilosis it was above 64 µg/mL. The same molecule registered an MIC80 in the assay on Candida albicans [4] of 4 µg/mL (≈ 14.6 µM).
As to `CCCCc1cnc2c(c1)C(=O)c1sc([N+](=O)[O-])cc1C2=O`, the MIC80 in the assay with Nannizzia gypsea amounted to 1 µg/mL (≈ 3.16 µM); against Nakaseomyces glabratus, 4 µg/mL (≈ 12.6 µM); against Aspergillus fumigatus, 4 µg/mL (≈ 12.6 µM); with Cryptococcus neoformans, 0.5 µg/mL (≈ 1.58 µM); against Trichophyton rubrum, 1 µg/mL (≈ 3.16 µM); against Candida parapsilosis, 4 µg/mL (≈ 12.6 µM). Moreover, in the assay with Candida albicans [4], the MIC80 is 2 µg/mL (≈ 6.32 µM).
Take `O=C1c2ccccc2-c2nccc3ccnc1c23` [SAMPANGINE]: the MIC80 with Nannizzia gypsea is above 64 µg/mL; in the assay on Nakaseomyces glabratus, 16 µg/mL (≈ 68.9 µM); with Aspergillus fumigatus, 16 µg/mL (≈ 68.9 µM); in the assay on Cryptococcus neoformans, 2 µg/mL (≈ 8.61 µM); with Trichophyton rubrum, 16 µg/mL (≈ 68.9 µM); in the assay with Candida parapsilosis, 4 µg/mL (≈ 17.2 µM). In the assay with Candida albicans [4], the MIC80 came out at 0.5 µg/mL (≈ 2.15 µM).
